Data from ChEMBL document CHEMBL4219224, “Structure based drug design and in vitro metabolism study: Discovery of N-(4-methylthiophenyl)-N,2-dimethyl-cyclopenta[d]pyrimidine as a potent microtubule targeting agent” (Bioorg Med Chem, 2018).
pEC50, pIC50: −log10 of the molar value.

What was measured:
MCF7 = test: Growth inhibition of human MCF7 cells incubated for 48 hrs by sulforhodamine B assay; format: functional; details: MCF7, 48 h
SK-MEL-5 = test: Growth inhibition of human SK-MEL-5 cells incubated for 48 hrs by sulforhodamine B assay; format: functional; details: SK-MEL-5, 48 h
LOX IMVI = test: Growth inhibition of human LOXIMVI cells incubated for 48 hrs by sulforhodamine B assay; format: functional
COLO 205 = test: Growth inhibition of human COLO205 cells incubated for 48 hrs by sulforhodamine B assay; format: functional; details: COLO 205, 48 h
HT-29 = test: Growth inhibition of human HT-29 cells incubated for 48 hrs by sulforhodamine B assay; format: functional; details: HT-29, 48 h
SNB-75 = test: Growth inhibition of human SNB75 cells incubated for 48 hrs by sulforhodamine B assay; format: functional; details: SNB-75, 48 h
HeLa [1] = test: Antiproliferative activity against human HeLa cells expressing wild type beta3 tubulin by SRB assay; format: functional, cell-based
SR = test: Growth inhibition of human SR cells incubated for 48 hrs by sulforhodamine B assay; format: functional
KM12 = test: Growth inhibition of human KM12 cells incubated for 48 hrs by sulforhodamine B assay; format: functional; details: KM12, 48 h
Bos taurus [2] = species on record: Bos taurus; test: Inhibition of [3H]colchicine binding to bovine brain tubulin at 1 uM measured after 10 mins by scintillation counting method relative to control
Summary of the method: (§1)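 Reactions of 0.1 mL held 1.0 μM bovine brain tubulin, 5.0 μM [3H]colchicine, inhibitor at 1.0 or 5.0 μM, colchicine-binding stabilizing components and 5% DMSO, assembled on ice with tubulin added last. Incubated 10 min at 37 °C, stopped with ice water, filtered through DEAE-cellulose filters. Bound radiolabel counted by scintillation.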

NCI-H460 = test: Growth inhibition of human NCI-H460 cells incubated for 48 hrs by sulforhodamine B assay; format: functional; details: NCI-H460, 48 h
SF-268 = test: Growth inhibition of human SF268 cells incubated for 48 hrs by sulforhodamine B assay; format: functional; details: SF-268, 48 h
OVCAR-4 = test: Growth inhibition of human OVCAR4 cells incubated for 48 hrs by sulforhodamine B assay; format: functional; details: OVCAR-4, 48 h
NCI-H23 = test: Growth inhibition of human NCI-H23 cells incubated for 48 hrs by sulforhodamine B assay; format: functional; details: NCI-H23, 48 h
ACHN = test: Growth inhibition of human ACHN cells incubated for 48 hrs by sulforhodamine B assay; format: functional
EKVX = test: Growth inhibition of human EKVX cells incubated for 48 hrs by sulforhodamine B assay; format: functional
RPMI-8226 = test: Growth inhibition of human RPMI8226 cells incubated for 48 hrs by sulforhodamine B assay; format: functional; details: RPMI-8226, 48 h
SK-OV-3 [3] = test: Antiproliferative activity against human SKOV3 cells by SRB assay; format: functional, cell-based
OVCAR-3 = test: Growth inhibition of human OVCAR3 cells incubated for 48 hrs by sulforhodamine B assay; format: functional; details: OVCAR-3, 48 h
HCC 2998 = test: Growth inhibition of human HCC2998 cells incubated for 48 hrs by sulforhodamine B assay; format: functional; details: HCC 2998, 48 h
Bos taurus [4] = species on record: Bos taurus; test: Inhibition of [3H]colchicine binding to bovine brain tubulin at 5 uM measured after 10 mins by scintillation counting method relative to control; summary of the method: as §1
NCI/ADR-RES = test: Growth inhibition of human NCI/ADR-RES cells incubated for 48 hrs by sulforhodamine B assay; format: functional
SK-MEL-28 = test: Growth inhibition of human SK-MEL-28 cells incubated for 48 hrs by sulforhodamine B assay; format: functional; details: SK-MEL-28, 48 h
A498 = test: Growth inhibition of human A498 cells incubated for 48 hrs by sulforhodamine B assay; format: functional; details: A498, 48 h
SNB-19 = test: Growth inhibition of human SNB19 cells incubated for 48 hrs by sulforhodamine B assay; format: functional; details: SNB-19, 48 h
NCI-H522 = test: Growth inhibition of human NCI-H522 cells incubated for 48 hrs by sulforhodamine B assay; format: functional; details: NCI-H522, 48 h
SK-OV-3 [5] = test: Growth inhibition of human SKOV3 cells incubated for 48 hrs by sulforhodamine B assay; format: functional; details: SK-OV-3, 48 h
[6] = Induction of microtubule depolymerization in rat A10 cells by indirect immunofluorescence method; format: cell-based
Summary of the method: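 A-10 cells, which arrest in interphase, used to score loss of interphase microtubules. EC50 values calculated per an earlier method, minimum of three independent experiments.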

SF-295 = test: Growth inhibition of human SF295 cells incubated for 48 hrs by sulforhodamine B assay; format: functional; details: SF-295, 48 h
[7] = Antiproliferative activity against human SKOV3-MDR1-M6/6 cells by SRB assay; format: functional
HeLa [8] = test: Antiproliferative activity against human HeLa cells by SRB assay; format: functional, cell-based
MOLT-4 = test: Growth inhibition of human MOLT4 cells incubated for 48 hrs by sulforhodamine B assay; format: functional; details: MOLT-4, 48 h
IGROV-1 = test: Growth inhibition of human IGROV1 cells incubated for 48 hrs by sulforhodamine B assay; format: functional; details: IGROV-1, 48 h
K562 = test: Growth inhibition of human K562 cells incubated for 48 hrs by sulforhodamine B assay; format: functional; details: K562, 48 h
HeLa [9] = test: Resistance index, ratio of IC50 for human HeLa cells expressing wild type beta3 tubulin to IC50 for human HeLa cells; format: functional
Summary of the method: (§2)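 Antiproliferative IC50 by SRB assay (cellular protein) in each isogenic pair: SK-OV-3 parental versus Pgp-expressing, and parental HeLa versus wild-type βIII-tubulin-expressing HeLa. Rr is the IC50 ratio of the modified line to the parental line. At least three independent experiments, each in triplicate, mean ± SD.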

HOP-62 = test: Growth inhibition of human HOP62 cells incubated for 48 hrs by sulforhodamine B assay; format: functional; details: HOP-62, 48 h
SK-MEL-2 = test: Growth inhibition of human SK-MEL-2 cells incubated for 48 hrs by sulforhodamine B assay; format: functional; details: SK-MEL-2, 48 h
RXF 393 = test: Growth inhibition of human RXF393 cells incubated for 48 hrs by sulforhodamine B assay; format: functional; details: RXF 393, 48 h
786-0 = test: Growth inhibition of human 786-0 cells incubated for 48 hrs by sulforhodamine B assay; format: functional; details: 786-0, 48 h
MDA-MB-231 = test: Growth inhibition of human MDA-MB-231 cells incubated for 48 hrs by sulforhodamine B assay; format: functional; details: MDA-MB-231, 48 h
[10] = Resistance index, ratio of IC50 for human SKOV3-MDR1-M6/6 cells to IC50 for human SKOV3 cells; format: functional; summary of the method: as §2
OVCAR-8 = test: Growth inhibition of human OVCAR8 cells incubated for 48 hrs by sulforhodamine B assay; format: functional; details: OVCAR-8, 48 h
MDA-MB-468 = test: Growth inhibition of human MDA-MB-468 cells incubated for 48 hrs by sulforhodamine B assay; format: functional; details: MDA-MB-468, 48 h
U-251 = test: Growth inhibition of human U251 cells incubated for 48 hrs by sulforhodamine B assay; format: functional; details: U-251, 48 h

`CSc1ccc(N(C)c2nc(C)nc3c2CCC3)cc1` showed a GI50 (MCF7) of less than 10 nM, a GI50 (SK-MEL-5) of less than 10 nM and a GI50 (LOX IMVI) of less than 10 nM. It also gave a GI50 (COLO 205) of less than 10 nM, a GI50 (HT-29) of less than 10 nM and a GI50 (SNB-75) of less than 10 nM. It also gave a pIC50 (HeLa [1]) of 8.28, a GI50 (SR) of less than 10 nM and a GI50 (KM12) of less than 10 nM. For the same molecule, the inhibition (Bos taurus [2]) was 74%, the GI50 (NCI-H460) was less than 10 nM and the GI50 (SF-268) was less than 10 nM. It also gave a GI50 (OVCAR-4) of less than 10 nM, a GI50 (NCI-H23) of less than 10 nM and a GI50 (ACHN) of less than 10 nM. It also gave a GI50 (EKVX) of less than 10 nM, a GI50 (RPMI-8226) of less than 10 nM and a pIC50 (SK-OV-3 [3]) of 8.14. For the same molecule, the GI50 (OVCAR-3) was less than 10 nM, the GI50 (HCC 2998) was less than 10 nM and the inhibition (Bos taurus [4]) was 92%. For the same molecule, the GI50 (NCI/ADR-RES) was less than 10 nM, the GI50 (SK-MEL-28) was greater than 10000 nM and the GI50 (A498) was less than 10 nM. The GI50 (SNB-19) was less than 10 nM, the GI50 (NCI-H522) was less than 10 nM and the GI50 (SK-OV-3 [5]) was less than 10 nM. It also gave a pEC50 [6] of 7.89, a GI50 (SF-295) of less than 10 nM and a pIC50 [7] of 8.03. It also gave a pIC50 (HeLa [8]) of 8.15, a GI50 (MOLT-4) of less than 10 nM and a GI50 (IGROV-1) of less than 10 nM. The GI50 (K562) was less than 10 nM, the “Ratio IC50” value (HeLa [9]) was 0.8 and the GI50 (HOP-62) was less than 10 nM. For the same molecule, the GI50 (SK-MEL-2) was less than 10 nM, the GI50 (RXF 393) was less than 10 nM and the GI50 (786-0) was less than 10 nM. For the same molecule, the GI50 (MDA-MB-231) was less than 10 nM, the “Ratio IC50” value [10] was 1.3 and the GI50 (OVCAR-8) was less than 10 nM. For the same molecule, the GI50 (MDA-MB-468) was less than 10 nM and the GI50 (U-251) was less than 10 nM.
